Screens from PubChem BioAssay.
Compounds with a hit are over-represented: about 1.8% of the library has one in this group of screens.
Rpn11 block = inhibitors of human proteasome Rpn11 | actives 0.59% (n = 360,000) | O00487 | AID 588493 | calls only at 20 µM | human 26S proteasome, Ub4-pepOG fluorescence polarization; 20S core pre-blocked with epoxomicin;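 active means inhibition at 20 µM, scaled to each plate's controls, above about 33%, limit read from the data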
TPT1 inh = blocks Candida albicans tRNA 2'-phosphotransferase. actives 0.81% (n = 300,000). recombinant caTPT1, FP RNA substrate dephosphorylation. AID 1962. inhibition, % at 5 µM;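 active means inhibition above the mean of all tested compounds plus 3 SD, set per screening campaign, cut at about 24% in these data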;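 further: plate controls were DMSO alone for no effect and ferristatin control at 100 nM for full effect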
SUMO HTRF inh = inhibitors of human SUMOylation (UBC9); inhibition, % at 35 µM; HTRF SUMOylation assay, SAE1/SAE2 + UBC9, in vitro; actives 0.36% (n = 290,000); P63279; in the data active means inhibition above about 50%, passing the limit was not always enough
HNF4A DNA FP = change in binding of human HNF4 alpha to DNA; HNF4a-FITC DNA binding, fluorescence polarization, 1 h; actives 0.3% (n = 360,000); activity change, % at 10 µM; in the data active means activity change above about 30%, passing the limit was not always enough
SENP1 FRET inh = SENP1 (human) catalytic domain inhibition; inhibition, % at 10 µM; Q9P0U3; recombinant SENP1 catalytic domain, CyPet-SUMO1-YPet FRET cleavage; actives 0.21% (n = 360,000);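 active means inhibition at least 30% at 10 µM, raw YFP signal under a set limit, fluorescence ratio 0.5 to 1.5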;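 further: 0% = enzyme with DMSO and 100% = no enzyme wells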
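material = recombinant human SENP1 catalytic domain, His6-tagged | quantity = 20 pM enzyme | reagent = 25 nM SUMO1 FRET substrate | compound dosing = 10 µM single point, 0.5% DMSO | timing = 50 min enzyme reaction, room temperature, light-protected | detection = FRET, CFP and YFP emission | control set = no-enzyme low, enzyme-DMSO high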
CSN deneddyl inh = CSN deneddylation inhibition. Purified CSN, SCF-Nedd8-OG deneddylation, fluorescence polarization. inhibition, % at 12.5 µM. actives 0.38% (n = 360,000);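 active means pattern-corrected inhibition above about 35%, with an unprinted fluorescence ratio check between 0.5 and 1.5, limit read from the data, passing the limit was not always enough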;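 further: 0% = enzyme with substrate and 100% = substrate without enzyme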
Target sequence (Q92905 whole entry, looked up, one chain of several): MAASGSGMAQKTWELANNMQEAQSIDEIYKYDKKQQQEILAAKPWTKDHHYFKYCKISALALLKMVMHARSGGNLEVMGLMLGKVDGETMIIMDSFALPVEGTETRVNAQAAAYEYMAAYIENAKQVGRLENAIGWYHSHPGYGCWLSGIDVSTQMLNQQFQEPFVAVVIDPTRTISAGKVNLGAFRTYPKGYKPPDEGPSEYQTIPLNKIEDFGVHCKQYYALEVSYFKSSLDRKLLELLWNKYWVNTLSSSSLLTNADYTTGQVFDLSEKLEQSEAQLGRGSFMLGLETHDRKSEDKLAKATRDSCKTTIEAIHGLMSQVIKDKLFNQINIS
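Assay system: purified human Csn5 enzyme expressed in HEK293T cells; measure: % inhibition; also added: SCFSkp2-Nedd8OG substrate at 10 nM final; technique: fluorescence polarization; times: reaction 90 min, room temperature; medium: Tris buffer pH 7.5, NaCl, DTT, Tween-20, trehalose, ovalbumin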
TPT1 inh confirm = TPT1 (C. albicans) inhibition, confirmation; recombinant caTPT1, fluorescence polarization, RNase T1 coupled; actives 74% (n = 2,400); shares compounds with TPT1 inh; AID 2149; inhibition, % at 5 µM;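 active means inhibition above the primary screen limit, the mean inhibition of all tested compounds plus 3 SD, cut at about 25% in these data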
RNase T1 counter = counter-screen for TPT1 inhibitors: inhibitors of Aspergillus oryzae RNase T1 | shares compounds with TPT1 inh | RNase T1 cleavage, fluorescence polarization, 1536-well | inhibition, % at 5 µM | actives 83% (n = 2,400);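 active means inhibition above the solvent-only control well mean plus 3 SD, limit set per screening run, cut at about 23% in these data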;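 further: plate controls were DMSO wells with enzyme for no effect and wells without RNase T1 for full effect; inhibitors block cleavage so intact labeled substrate keeps polarization high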
Target sequence (P00651 whole entry, looked up): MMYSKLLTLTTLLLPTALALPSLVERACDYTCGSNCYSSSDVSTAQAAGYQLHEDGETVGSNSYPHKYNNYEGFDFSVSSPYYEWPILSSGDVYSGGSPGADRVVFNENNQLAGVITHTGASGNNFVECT
An asterisk follows results filed as active; i = inactive; nt = not tested or not shown; + = active, no number.

SMILES	Rpn11 block	TPT1 inh	SUMO HTRF inh	HNF4A DNA FP	SENP1 FRET inh	CSN deneddyl inh	TPT1 inh confirm	RNase T1 counter
CCn1c2ccccc2c2cc(/C(C)=N/O)ccc21	i	0	10	1	0	4	nt	nt
Oc1ccc2ccccc2c1-c1sc(Nc2ccccc2)n[n+]1-c1ccc(F)cc1	i	29*	10	-68	19	-72	-12	3
COc1ccc(S(=O)(=O)N2CCOCC2)cc1NC(=O)CNC(=O)c1cccs1	i	nt	nt	1	0	-1	nt	nt
COc1ccc(/C=C2\Oc3cc(OCC(=O)N4CCC(C(=O)O)CC4)ccc3C2=O)c(OC)c1	nt	65*	4	37	-54	23	90*	98*
CCC(CO)[n+]1c(C)cc(/C=C2\Sc3ccccc3N2Cc2ccccc2)cc1C (stereo not given)	nt	127*	-1	13	-33	11	131*	134*
O=C(CSc1nnc(-c2ccco2)o1)c1ccccc1Cl	i	1	14	2	0	6	nt	nt
CCCn1c(NC(=O)CCS(=O)(=O)c2ccc(C)cc2)nc2ccccc21	i	46*	nt	18	-33	4	58*	68*
COc1ccc(C2=NNC(c3cc(Cl)cc4c3OCOC4)C2)c(O)c1 (stereo not given)	nt	37*	-12	nt	nt	nt	19	28*
O=C(CC[C@H]1O[C@@H](n2ccc(=O)[nH]c2=O)[C@H](O)[C@@H]1O)NCc1ccc2c(c1)OCO2	i	nt	nt	2	-2	-4	nt	nt
O=C(CNCCc1ccc(Cl)cc1Cl)NCc1ccco1	i	-1	0	2	-2	-4	nt	nt
O/C(=C\c1ccc2ccccc2n1)c1ccncc1	i	53*	nt	23	-27	11	81*	90*
CCOC(=O)[C@]12CCCC=C1N(Cc1cccc3ccccc13)C(=O)[C@H](CC(=O)NCc1ccc(C)o1)C2	nt	nt	nt	0	1	5	nt	nt
CCOC(=O)c1c(NC(=S)Nc2ccccc2)sc2c1CCN(CCc1ccccc1)C2	nt	120*	16	nt	nt	nt	114*	113*
c1ccc2c(c1)ncc1cccn12	i	1	21	-6	-3	2	nt	nt
O=C(O)c1ccc(N=Nc2c(O)[nH]c3cc(Cl)ccc23)cc1	+	29*	1	20	-36	9	54*	67*
O=C(N/N=C/c1cc(Br)c(O)c(Br)c1O)c1ccc2c(c1)OCCO2	i	0	12	-2	-22	4	nt	nt
CC(=O)c1ccc2c(c1)CCN2	i	nt	nt	3	2	-3	nt	nt
O=C(N/N=C/c1ccc(F)cc1)c1cc(-c2ccc3c(c2)OCO3)n[nH]1	i	-2	20	3	4	5	nt	nt
COc1ccc(C2NC3=C(CCC3)C3(C#N)C4(N=C(N)C23C#N)OCCO4)cc1 (stereo not given)	i	-4	13	1	-11	2	nt	nt
COC(=O)c1c(NC(=O)c2ccc(N(C)S(=O)(=O)c3ccc(C)cc3)cc2)sc2c1CCCC2	i	-1	21	-3	-5	4	nt	nt
CC1(C)OC(=O)C(=Cc2ccc(-c3ccc(S(N)(=O)=O)cc3)o2)C(=O)O1	i	28*	17	10	-5	12	8	13
CCn1c(SCC(=O)NC2CCCC2)nnc1-c1ccco1	i	-1	16	0	-1	1	nt	nt
O=C(O)c1ccc(NS(=O)(=O)/C=C/c2ccccc2)cc1O	i	24*	40	3	2	-3	3	5
C1=C(c2ccccc2)Nc2nnnn2C1c1cccs1 (stereo not given)	i	-4	2	-2	43	-4	nt	nt
COc1ccc(/C=C2\Oc3cc(OC(=O)N4CCOCC4)ccc3C2=O)c(OC)c1	i	111*	8	99*	-33	44*	44*	65*
